Assay results gathered from unrelated publications.
Lines come from different studies, so protocols differ.
Cell line: Vero
Read-out: cell growth or viability

Structure (SMILES)	technique	time	IC50 [µM]
COc1ccc(C2CC(c3ccc(Nc4nnc(-c5ccc(Cl)cc5)c5ccccc45)cc3)=NN2)cc1 (stereo not drawn)	–	–	3.22
O=C(Cn1c(=O)c2cc(I)ccc2n(Cc2ccccc2)c1=O)Nc1ccc(-c2nnc(S)o2)cc1	–	–	43.8
COc1cc(NC(=O)C2=C(C)NC(C)=C(C(=O)Nc3cc(OC)c(Cl)cc3OC)C2c2ccccc2)c(OC)cc1Cl	MTT	–	42.2
Oc1ccc(C2CC(c3ccc(Nc4nnc(-c5ccc(Cl)cc5)c5ccccc45)cc3)=NN2)cc1 (stereo not drawn)	–	–	4.35
COc1ccc(NC(=O)C2=C(C)NC(C)=C(C(=O)Nc3cc(OC)c(Cl)cc3OC)C2c2ccc(Cl)cc2)c(OC)c1 (stereo not drawn)	MTT	–	54
S=c1nc(-c2ccc(Nc3nnc(-c4ccc(Cl)cc4)c4ccccc34)cc2)cc(-c2ccc(Cl)cc2)[nH]1	–	–	3.15
COc1ccc(NC(=O)C2=C(C)NC(C)=C(C(=O)Nc3cc(OC)c(Cl)cc3OC)C2c2ccco2)c(OC)c1 (stereo not drawn)	MTT	–	68.1
O=C(CN1C(=O)SC(=Cc2ccc(Cl)cc2Cl)C1=O)Nc1ccc(C(=O)NNC(=O)c2ccccc2)cc1	MTS	–	3.97
Cc1nnc(-c2ccc(NC(=O)Cn3c(=O)c4cc(I)ccc4n(Cc4ccccc4)c3=O)cc2)o1	–	–	46.1
CN(C)C/C=C/C(=O)Nc1cc2c(Nc3ccc(F)c(Cl)c3)ncnc2cc1O[C@H]1CCOC1	MTT	72 h	110
Oc1ccccc1C1CC(c2ccc(Nc3nnc(-c4ccc(Cl)cc4)c4ccccc34)cc2)=NN1 (stereo not drawn)	–	–	4.11
Cc1ncc(CN2CCc3ccccc3C2)c2cc(C(=O)c3ccc4c(c3)OCCO4)oc12	MTT	72 h	181
COc1ccc(NC(=O)C2=C(C)NC(C)=C(C(=O)Nc3cc(OC)c(Cl)cc3OC)C2c2ccccc2)c(OC)c1 (stereo not drawn)	MTT	–	59.6
Cc1ccc2c(-c3cc4c(CN5CCN(Cc6ccccn6)CC5)cnc(C)c4o3)cc(=O)oc2c1	MTT	72 h	60.4
CCOC(=O)c1ccc(NC(=O)Cn2c(=O)c3cc(I)ccc3n(Cc3ccccc3)c2=O)cc1	–	–	49.1
C#Cc1cccc(Nc2ncnc3cc(OCCOC)c(OCCOC)cc23)c1	MTT	72 h	67
C=CCn1c(=O)n(CC(=O)Nc2ccc(-n3nc(C)cc3C)cc2)c(=O)c2cc(I)ccc21	–	–	43.4
COc1cc(NC(=O)C2=C(C)NC(C)=C(C(=O)Nc3cc(OC)c(Cl)cc3OC)C2c2ccco2)c(OC)cc1Cl	MTT	–	69.8
